Measured values pooled from the literature.
Protocols differ between the studies behind these lines.
Organism: Mycobacterium tuberculosis
Effect on: microbial growth

c1ccc(-c2nc3cc(Nc4nccn4-c4cc(NC5CCCC5)ncn4)ccc3[nH]2)cc1
MIC (W4): > 20 µM

CO[C@H]1/C=C/O[C@@]2(C)Oc3c(C)c(O)c4c(O)c(c(/C=N/N5CCN(C)CC5)c(O)c4c3C2=O)NC(=O)/C(C)=C\C=C\[C@H](C)[C@H](O)[C@@H](C)[C@@H](O)[C@@H](C)[C@H](OC(C)=O)[C@@H]1C
MIC (ATCC27294 H37RV; 8 days): 0.06 µg/mL

O=C1C(=NNc2nc(-c3ccccc3)cs2)C(N=Cc2cccc(Cl)c2)=NN1c1ccccc1
MIC (resazurin; H37RV; 5 days): 12.9 µM

C[C@@H]([C@H](N)C(=O)N[C@H](C(=O)O)[C@H]1O[C@@H](n2ccc(=O)[nH]c2=O)[C@H](O)[C@@H]1O)[C@H](O)c1ccc(O)cn1
MIC (H37RV; 14 days): > 50 µg/mL

COC(=O)c1cc(-c2cccc(NC(=S)Nc3ccc([N+](=O)[O-])cc3)c2)on1
MIC (ATCC27294 H37RV; 7 days): 2 µg/mL

CC(=O)O[C@H]1C[C@@]2(C)[C@@H](C[C@@H](O)[C@H]3[C@@]4(C)CC[C@@H](O)[C@@H](C)[C@@H]4CC[C@@]32C)/C1=C(\CCC=C(C)C)C(=O)O
MIC (resazurin; H37RA; 14 days): 4 µg/mL

O=C1C(=NNc2nc(-c3ccccc3)cs2)C(N=Cc2ccccc2)=NN1c1ccccc1
MIC (resazurin; H37RV; 5 days): 13.9 µM

CCc1nc2ccc(Cl)cn2c1C(=O)NCc1ccc(S(F)(F)(F)(F)F)cc1
MIC (H37RV; 5 days): 0.014 µM

NNC(=O)c1ccncc1
MIC (broth dilution; H37RV; 21 days): 0.25 µg/mL

C[C@@H]1CN(c2nc(=O)c3cc(C(F)(F)F)cc(C#N)c3s2)[C@@H](C)CN1CC1CCCCC1
MIC (resazurin; H37RV): > 2 µM

COC(=O)c1cc(-c2ccc(OC)c(NC(=O)Nc3ccc(Cl)c(Cl)c3)c2)on1
MIC (ATCC27294 H37RV; 7 days): 8 µg/mL

COc1ccc2cc(-c3nc(C(C)(C)C)[nH]c3-c3ccnc(N)c3)ccc2c1
MIC (ATCC27294 H37RV): 5.4 µM

COC(=O)c1cc(-c2cccc(NC(=O)Nc3ccc(F)cc3)c2)on1
MIC (ATCC27294 H37RV; 7 days): 0.5 µg/mL

CO[C@H]1/C=C/O[C@@]2(C)Oc3c(C)c(O)c4c(O)c(c(/C=N/N5CCN(C)CC5)c(O)c4c3C2=O)NC(=O)/C(C)=C\C=C\[C@H](C)[C@H](O)[C@@H](C)[C@@H](O)[C@@H](C)[C@H](OC(C)=O)[C@@H]1C
MIC (H37RV; 5 days): 0.003 µM

COC(=O)c1cc(-c2cccc(NC(=O)Nc3ccc(C)cc3)c2)on1
MIC (ATCC27294 H37RV; 7 days): 0.5 µg/mL

CC(C)[C@H]1CO[C@]23CCN(Cc4ccc(C(F)(F)F)cc4)C[C@H]2CCC(=O)N13
MIC (H37RV; 7 days): 0.16 µM

CC[C@H]1OC(=O)[C@H](C)[C@@H](O[C@H]2C[C@@](C)(OC)[C@@H](O)[C@H](C)O2)[C@H](C)[C@@H](O[C@@H]2O[C@H](C)C[C@H](N(C)C)[C@H]2O)[C@](C)(OC)C[C@@H](C)C(=O)[C@H](C)[C@@H](O)[C@]1(C)O
MIC (resazurin; H37RA; 14 days): 8 µg/mL

Cc1c(Cc2cccc(Cl)c2)c(=O)n2c([nH]c3ccccc32)c1C#N
MIC (broth dilution; H37RV): > 128 µg/mL

CO[C@H]1/C=C/O[C@@]2(C)Oc3c(C)c(O)c4c(O)c(c(/C=N/N5CCN(C)CC5)c(O)c4c3C2=O)NC(=O)/C(C)=C\C=C\[C@H](C)[C@H](O)[C@@H](C)[C@@H](O)[C@@H](C)[C@H](OC(C)=O)[C@@H]1C
MIC (ATCC27294 H37RV): < 0.1 µg/mL

O=C(C1CCCN(S(=O)(=O)c2ccc([N+](=O)[O-])cc2)C1)N1CCN(C(c2ccc(F)cc2)c2ccc(F)cc2)CC1 (centres unmarked)
MIC (ATCC27294 H37RV): > 25 µg/mL
